Laboratory results from paper PMC9283305 (Nitric oxide : biology and chemistry, 2022).
Where two headings read alike, the source gives them in different places. One block for each molecule: values may come before it.

Experiments:
[1] = biological target: T1, Wild-type Cygb (Homo sapiens, UniProt Q8WWM9); assay: UV-Vis difference spectroscopy titration of ferric cytoglobin; type: binding; details: SD, n = 3
Summary of the method: (§1)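 Ferric globin (5–15 μM) was titrated with imidazole stocks (1–100 mM) to about 100–15000 μM final. Buffer was 100 mM sodium phosphate, pH 7.4, at 25 °C. UV-Vis difference spectra were taken, and the max–min absorbance difference was plotted against ligand. KD came from a 1:1 quadratic binding fit. At least triplicate, with ≥2 protein batches; mean ± SD.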

[2] = biological target: T2, H81W (Homo sapiens, UniProt Q8WWM9, H81W); assay: as above; type: binding; details: SD, n = 3
Summary of the method: as §1

[3] = biological target: T3, H81L (Homo sapiens, UniProt Q8WWM9, H81L); assay: as above; type: binding; details: SD, n = 3
Summary of the method: as §1

[4] = biological target: T4, H81A (Homo sapiens, UniProt Q8WWM9, H81A); assay: as above; type: binding; details: SD, n = 3
Summary of the method: as §1

[5] = biological target: T5, H81Q (Homo sapiens, UniProt Q8WWM9, H81Q); assay: as above; type: binding; details: SD, n = 3
Summary of the method: as §1

[6] = cited from earlier work
[7] = biological target: T3, H81L; assay: UV-Vis difference spectroscopy titration of ferric cytoglobin; type: binding; details: SD, n = 3; remark: listed apart in the source
[8] = biological target: T5, H81Q; assay: as above; type: binding; details: SD, n = 3; remark: listed apart in the source
[9] = biological target: T4, H81A; assay: as above; type: binding; details: SD, n = 3; remark: listed apart in the source
[10] = biological target: T2, H81W; assay: as above; type: binding; details: SD, n = 3; remark: listed apart in the source
[11] = biological target: T1, Wild-type Cygb; assay: as above; type: binding; details: SD, n = 3; remark: listed apart in the source
[12] = biological target: T6, K116E (Homo sapiens, UniProt Q8WWM9, K116E); assay: as above; type: binding; details: SD, n = 3
[13] = biological target: T5, H81Q; assay: UV-Vis difference spectroscopy titration of ferric cytoglobin; type: binding; details: SD, n = 3; remark: listed apart in the source
Summary of the method: (§2)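 Sodium oleate stocks (50 mM in water, −20 °C) were diluted in buffer before use. Ferric globin (5–15 μM) in 100 mM sodium phosphate, pH 7.4, 25 °C was titrated with 200 μM–5 mM stocks to about 60–1500 μM oleate. The max–min difference-spectrum amplitude was plotted against oleate, and KD came from a 1:1 quadratic fit. At least triplicate, with ≥2 protein batches; mean ± SD.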

[14] = biological target: L108Q (Homo sapiens, UniProt Q8WWM9, L108Q); assay: as above; type: binding; details: SD, n = 3
Summary of the method: as §2

[15] = biological target: T4, H81A; assay: as above; type: binding; details: SD, n = 3; remark: listed apart in the source
Summary of the method: as §2

[16] = biological target: T3, H81L; assay: as above; type: binding; details: SD, n = 3; remark: listed apart in the source
Summary of the method: as §2

[17] = biological target: V105Y (Homo sapiens, UniProt Q8WWM9, V105Y); assay: as above; type: binding; details: SD, n = 3
Summary of the method: as §2

[18] = biological target: T6, K116E; assay: as above; type: binding; details: SD, n = 3; remark: listed apart in the source
Summary of the method: as §2

[19] = biological target: R84E (Homo sapiens, UniProt Q8WWM9, R84E); assay: as above; type: binding; details: SD, n = 3
Summary of the method: as §2

[20] = biological target: T91D (Homo sapiens, UniProt Q8WWM9, T91D); assay: as above; type: binding; details: SD, n = 3
Summary of the method: as §2

[21] = biological target: T2, H81W; assay: as above; type: binding; details: SD, n = 3; remark: listed apart in the source
Summary of the method: as §2

[22] = 37°C, 100 mM sodium phosphate, pH 7.4

T5 sequence (Q8WWM9 whole entry H81Q): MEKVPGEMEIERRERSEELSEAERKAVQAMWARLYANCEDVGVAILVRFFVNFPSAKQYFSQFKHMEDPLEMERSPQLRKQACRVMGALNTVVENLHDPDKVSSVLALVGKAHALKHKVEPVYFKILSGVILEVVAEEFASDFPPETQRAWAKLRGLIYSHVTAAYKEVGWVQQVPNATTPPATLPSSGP
T4 sequence (Q8WWM9 whole entry H81A): as the sequence (Q8WWM9 whole entry H81Q) above, with Q81A counted along it
T3 sequence (Q8WWM9 whole entry H81L): as the sequence (Q8WWM9 whole entry H81Q) above, with Q81L counted along it
T2 sequence (Q8WWM9 whole entry H81W): as the sequence (Q8WWM9 whole entry H81Q) above, with Q81W counted along it
T6 sequence (Q8WWM9 whole entry K116E): as the sequence (Q8WWM9 whole entry H81Q) above, with Q81H, K116E counted along it
T1 sequence (Q8WWM9 whole entry): as the sequence (Q8WWM9 whole entry H81Q) above, with Q81H counted along it
Sequence of L108Q (Q8WWM9 whole entry L108Q): as the sequence (Q8WWM9 whole entry H81Q) above, with Q81H, L108Q counted along it
Sequence of R84E (Q8WWM9 whole entry R84E): as the sequence (Q8WWM9 whole entry H81Q) above, with Q81H, R84E counted along it
Sequence of V105Y (Q8WWM9 whole entry V105Y): as the sequence (Q8WWM9 whole entry H81Q) above, with Q81H, V105Y counted along it
Sequence of T91D (Q8WWM9 whole entry T91D): as the sequence (Q8WWM9 whole entry H81Q) above, with Q81H, T91D counted along it

Molecule: c1c[nH]cn1 [Imidazole, imidazole]
Kd [1]: 820 ± 150 µM
Kd [2]: 7.3 ± 0.9 µM
Kd [3]: 23.5 ± 4.4 µM
Kd [4]: 10.6 ± 6.2 µM
Kd [5]: 15.3 ± 11 µM

Molecule: Myoglobin Wild-type: wild-type myoglobin [reference compound]
Nitrite reductase reaction rate constant ([6]; Mb values determined at 25°C): 5.6 ± 0.6^b M^−1s^−1

Molecule: Hemoglobin T-State: hemoglobin in the T-state [reference compound]
Nitrite reductase reaction rate constant [6, 22]: 0.12^a M^−1s^−1

Molecule: Hemoglobin R-State: hemoglobin in the R-state [reference compound]
Nitrite reductase reaction rate constant [6, 22]: 6.0^a M^−1s^−1

Kd [7]: 950 ± 80 µM
Kd [8]: 250 ± 10 µM
Kd [9]: 1520 ± 890 µM
Kd [10]: 140 ± 10 µM
Kd [11]: 1590 ± 740 µM
Kd [12]: 185000 ± 13000 µM
Molecule: CCCCCCCC(=O)O [Octanoic acid, octanoic acid, added as sodium octanoate]

Kd [13]: 46 ± 8 µM
Kd [14]: 14 ± 3 µM
Kd [15]: 24 ± 2 µM
Kd [16]: 36 ± 13 µM
Kd [17]: 4.8 ± 3.2 µM
Kd [18]: 62 ± 23 µM
Kd [19]: 170 ± 90 µM
Kd [20]: 5.7 ± 1.4 µM
Kd [21]: 32 ± 10 µM
Molecule: CCCCCCCC/C=C\CCCCCCCC(=O)O [Oleic acid, oleic acid (18:1 cis-9), added as sodium oleate]

Molecule: Myoglobin H64A: myoglobin distal histidine His64 to Ala mutant [reference compound]
Nitrite reductase reaction rate constant ([6]; Mb values determined at 25°C): 1.8 ± 0.3^b M^−1s^−1

Molecule: Myoglobin F43H: myoglobin mutant with histidine instead of Phe43(CD1) [reference compound]
Nitrite reductase reaction rate constant ([6]; Mb values determined at 25°C): 1.4 ± 0.1^c M^−1s^−1

Molecule: Myoglobin F43H/H64A: myoglobin double mutant Phe43(CD1) to His and His64 to Ala [reference compound]
Nitrite reductase reaction rate constant ([6]; Mb values determined at 25°C): 49.8 ± 1.5^c M^−1s^−1
